For 13 compounds, inhibition and Activity results are on record in ChEMBL document CHEMBL1811866, “Design, synthesis, and biological evaluation of abiotic, non-lactone modulators of LuxR-type quorum sensing” (Bioorg Med Chem, 2011).

What all share (format): functional
Assay [1] deals with T1, Transcriptional activator protein LasR (Pseudomonas aeruginosa (strain ATCC 15692 / PAO1 / 1C / PRS 101 / LMG12228)) (UniProt P25084).
T1 sequence (whole entry): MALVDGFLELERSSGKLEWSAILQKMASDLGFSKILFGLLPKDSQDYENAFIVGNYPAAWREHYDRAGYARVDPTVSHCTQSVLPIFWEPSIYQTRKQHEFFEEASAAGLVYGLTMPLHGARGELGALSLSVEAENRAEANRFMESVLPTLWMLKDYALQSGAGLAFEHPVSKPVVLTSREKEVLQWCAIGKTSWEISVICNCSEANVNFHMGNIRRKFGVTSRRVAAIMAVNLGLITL
In words: Antagonist activity at Pseudomonas aeruginosa PAO1 MW1 (pUM15) LasR assessed as inhibition of N-(3-oxo)-dodecanoyl HL-induced quorum sensing activation at 10 uM relative to untreated control. Put shortly: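 P. aeruginosa PAO1 MW1 colony grown overnight at 30 °C in LB with MOPS at pH 7 plus carbenicillin (300 µg/mL). Diluted 1:10 and shaken at 37 °C to OD 0.25–0.30. OdDHL added to the subculture at 1 μM final, then plated with test compound. Plates shaken at 37 °C for 8 h, then optical density and fluorescence read.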

Assay [2] addresses T2, Transcriptional activator protein TraR (Agrobacterium tumefaciens) (UniProt P33905).
T2 sequence (whole entry): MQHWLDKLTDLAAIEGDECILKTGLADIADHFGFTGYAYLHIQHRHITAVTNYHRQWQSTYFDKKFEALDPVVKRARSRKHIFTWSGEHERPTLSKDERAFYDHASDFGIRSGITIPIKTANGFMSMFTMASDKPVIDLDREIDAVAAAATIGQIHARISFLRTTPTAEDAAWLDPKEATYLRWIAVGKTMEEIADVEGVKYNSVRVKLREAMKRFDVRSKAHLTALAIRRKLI
In words: Antagonist activity at Agrobacterium tumefaciens WCF (pCF372) TraR assessed as inhibition of OOHL-induced quorum sensing activation at 10 uM relative to untreated control.

Assay [3] concerns the target T3, Transcriptional activator protein LuxR (Aliivibrio fischeri) (UniProt P12746).
T3 sequence (whole entry): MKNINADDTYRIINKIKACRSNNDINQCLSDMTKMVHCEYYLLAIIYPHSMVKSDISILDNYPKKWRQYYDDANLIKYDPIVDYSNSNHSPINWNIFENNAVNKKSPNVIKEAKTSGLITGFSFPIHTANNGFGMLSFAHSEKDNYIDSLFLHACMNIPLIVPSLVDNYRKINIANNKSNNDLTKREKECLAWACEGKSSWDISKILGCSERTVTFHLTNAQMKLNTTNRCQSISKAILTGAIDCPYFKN
Nature of the assay: Antagonist activity at Vibrio fischeri ESI 114 (delta-LuxI) LuxR assessed as inhibition of OHHL-induced quorum sensing activation at 10 uM relative to untreated control. Put shortly: (§1)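 LuxR reporter in V. fischeri ESI 114 (Δ-LuxI), compounds screened at 10 μM in triplicate. For inhibition, cells challenged with 2 μM OHHL. Agonism normalized to native ligand at 100 μM. Negative controls with no ligand subtracted as background.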

In assay [4] the target is T2, Transcriptional activator protein TraR (Agrobacterium tumefaciens). Nature of the assay: Agonist activity at Agrobacterium tumefaciens WCF (pCF372) TraR assessed as activation of quorum sensing at 10 uM relative to OOHL.
In assay [5] the target is T1, Transcriptional activator protein LasR (Pseudomonas aeruginosa (strain ATCC 15692 / PAO1 / 1C / PRS 101 / LMG12228)). Nature of the assay: Agonist activity at Pseudomonas aeruginosa PAO1 MW1 (pUM15) LasR assessed as activation of quorum sensing at 10 uM relative to N-(3-oxo)-dodecanoyl HL. Put shortly:
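P. aeruginosa PAO1 MW1 grown overnight at 30 °C in LB/MOPS pH 7 with carbenicillin (300 µg/mL). Subcultured 1:10 at 37 °C to OD 0.25–0.30 and plated with compound only, no native ligand. Incubated with shaking at 37 °C for 8 h. OD and fluorescence then read.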

Assay [6] relates to Escherichia coli DH5[alpha]. Nature of the assay: Agonist activity at Escherichia coli DH5alpha (pJN105L + pSC11) LasR assessed as activation of quorum sensing at 10 uM relative to N-(3-oxo)-dodecanoyl HL.
Assay [7] addresses T3, Transcriptional activator protein LuxR (Aliivibrio fischeri). In words: Agonist activity at Vibrio fischeri ESI 114 (delta-LuxI) LuxR assessed as activation of quorum sensing at 10 uM relative to OHHL. The procedure, abridged:
as §1

The subject of assay [8] is Escherichia coli DH5[alpha]. Nature of the assay: Antagonist activity at Escherichia coli DH5alpha (pJN105L + pSC11) LasR assessed as inhibition of N-(3-oxo)-dodecanoyl HL-induced quorum sensing activation at 10 uM relative to untreated control.

With `CCCCCCCCCC(=O)CC(=O)NC1CCCC1`, the inhibition in assay [1] is -1%; in assay [2], -3%; in assay [3], 89%. Further, the Activity in assay [4] is -1%; in assay [5], 54%; in assay [6], 84%; in assay [7], 4%.

Regarding `CCCCCCCCCC(=O)CC(=O)Nc1cc(-c2ccc(Cl)cc2)nn1C`, the inhibition in assay [1] was 0%; in assay [8] it was 0%; in assay [3], 2%. The Activity in assay [4] is -2%; in assay [5] it was 0%; in assay [6], 0%; in assay [7], 3%.

Regarding `CCCCCCCCCC(=O)CC(=O)NCc1ccccc1F`, the inhibition in assay [1] amounted to 13%; in assay [8] it was 38%. In addition, the Activity in assay [4] was -1%; in assay [5], 0%; in assay [6], 0%; in assay [7], 2%.

Turning to `CCCCCCCCCC(=O)CC(=O)NCc1cc(F)cc(F)c1`, the inhibition in assay [1] was 16%; in assay [2], -10%; in assay [8] it was 22%. Besides, the Activity was -1% in assay [4], 0% in assay [5], 0% in assay [6] and 3% in assay [7].

Turning to `CCCCCCCCCC(=O)CC(=O)NCc1ccc(F)cc1`, the inhibition in assay [1] and in assay [8] was 13% throughout. The Activity turned out to be 0% in assay [4], 0% in assay [5], 0% in assay [6] and 1% in assay [7].

For the compound `CCCCCCCCCC(=O)CC(=O)NCCC(c1ccccc1)c1ccccc1`, the results for the inhibition in assay [1], in assay [2] and in assay [8] were 8%, -6% and 17%, respectively. Also, the Activity in assay [4] was -1%; in assay [5], 0%; in assay [6], 0%; in assay [7] it was 6%.

In the case of `CCCCCCCCCC(=O)CC(=O)NCC(=O)OCC`, the inhibition was 11% in assay [1] and -3% in assay [2]. The Activity was 2% in assay [4], 12% in assay [5], 51% in assay [6] and 8% in assay [7].

As for `CCCCCCCCCC(=O)CC(=O)NCCC1=CCCCC1`, the values for the inhibition in assay [1], in assay [8] and in assay [3] were -7%, 10% and 35%, respectively. Besides, the Activity in assay [4] was -1%; in assay [5], 4%; in assay [6], 0%; in assay [7] it was 3%.

For the compound `CCCCCCCCCC(=O)CC(=O)NCc1ccc(OC)cc1`, the inhibition in assay [1] was 38%; in assay [2] it was -8%; in assay [3], 15%. The Activity came to 0% in assay [4], 1% in assay [5], 73% in assay [6] and 2% in assay [7].

As for `CCCCCCCCCC(=O)CC(=O)NCc1c(F)cccc1F`, the values for the inhibition in assay [1] and in assay [8] were 5% and 13%, respectively. Also, the Activity is -1% in assay [4], 0% in assay [5], 1% in assay [6] and 5% in assay [7].

As for `CCCCCCCCCC(=O)CC(=O)NCc1ccc(OC)c(OC)c1`, the inhibition is 9% in assay [1], -10% in assay [2] and 13% in assay [8]. The Activity turned out to be 0% in assay [4], 0% in assay [5], 1% in assay [6] and 1% in assay [7].

As to `CCCCCCCCCC(=O)CC(=O)Nc1ccccc1`, the results for the inhibition in assay [1], in assay [8] and in assay [3] were 29%, 54% and 12%, respectively. In addition, the Activity in assay [4] amounted to 1%; in assay [5] it was 1%; in assay [6], 3%; in assay [7] it was 2%.

Consider `O=C(Cc1cccc([N+](=O)[O-])c1)NC1CCCC1`, for which the figures for the inhibition in assay [1], in assay [8] and in assay [3] were -5%, 29% and 62%, respectively. The Activity in assay [5] is 0%; in assay [6] it was 0%; in assay [7], 33%.
